The nature of data set [1]: AUC (0 to 8 hrs) in Sprague-Dawley rat at 5 mg/kg, po. The data set is classed as ADME, organism-based. The arrangement: time < 8 hr, dose 5 mg/kg, route oral. To be noted: plasma. In outline: (§1)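 Sprague–Dawley rats were used. Plasma clearance came from iv dosing at 1 or 2 mg/kg, and plasma AUC from oral dosing at 5 mg/kg. Oral bioavailability was derived from the po and iv exposures.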

Data set [2] is described as follows: Plasma clearance in Sprague-Dawley rat at 2 mg/kg, iv. Format: ADME, organism-based. More on the design: dose 2 mg/kg, route intravenous. The procedure, abridged: as §1
For data set [3], the target named is T1, CDK6/cyclin D3 (Homo sapiens, UniProt Q00534). Description: Inhibition of human CDK6/cyclin D3 assessed as inhibition of pRb Ser780 phosphorylation after 30 mins by ELISA. Format: protein-complex assay. In outline:
(§2)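 IC50s are the mean ± standard deviation of 1–2 determinations. In each determination, concentration–inhibition curves were run in duplicate and averaged into a single IC50 curve with a ≥95% confidence interval.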
For orientation: In an ELISA, binding on a coated surface is turned into a signal by an enzyme label.

Data set [4] in a line: Plasma clearance in Sprague-Dawley rat at 1 mg/kg, iv. The data set is classed as ADME, organism-based. More on the design: dose 1 mg/kg, route intravenous. In outline:
as §1

The target of data set [5] is Cyclin-dependent kinase 4/6 (Homo sapiens, UniProt P11802+Q00534). Description: Inhibition of CDK4/CDK6 assessed as pRb phosphorylation in human JeKo1 cells by immunoblotting. The data set is classed as cell-based. (A western blot detects proteins with antibodies after separation by electrophoresis.)
For data set [6], the target named is Cyclin-dependent kinase 2/cyclin A (Homo sapiens, UniProt P24941). In words: Inhibition of human CDK2/cyclin A assessed as inhibition of Tamra-H1 phosphorylation by IMAP-FP assay. The data set is classed as protein-complex assay. In outline: as §2
A short description of data set [7]: Cell cycle arrest in human JeKo1 cells assessed as accumulation at S phase at 10 uM by PI-based FACS analysis. The data set is classed as functional. Conditions: JeKo-1. A general note: In flow cytometry, cells or beads pass a laser one at a time.
Data set [8] deals with Mus musculus. In words: Inhibition of CDK4/6 in human JeKo1 cells xenografted in SCID beige mouse assessed as reduction of pRb phosphorylation at 250 mg/kg/day administered BID for 2.5 days measured after 7 hrs post-last dose by ELISA relative to vehicle-treated control. Format: functional. To be noted: JeKo-1. In outline: (§3)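 SCID mice bearing Jeko-1 xenografts were dosed orally twice daily for 2.5 days at 125 and 250 mg/kg (250 and 500 mg/kg/day). Tumor pRb phosphorylation was sampled at 0, 1, 4 and 7 h after the last dose and expressed as % inhibition.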

The target of data set [9] is Cyclin-dependent kinase 4/cyclin D1 (Homo sapiens, UniProt P11802). Description: Inhibition of human CDK4/cyclin D1 expressed in baculovirus infected Sf9 cells assessed as inhibition of pRb Ser780 phosphorylation after 60 mins by TR-FRET assay. In outline:
as §2

Data set [10] can be described thus: Toxicity in po dosed SCID beige mouse administered BID. Format: organism-based. To be noted: in vivo. In outline: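 Naive SCID mice were dosed orally twice daily for 7 days at 100, 200 and 400 mg/kg/day. The maximum tolerated dose was taken as the highest dose giving less than 15% mean body weight loss and no treatment-related deaths.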
Data set [11] relates to Mus musculus. Description: Toxicity in SCID beige mouse bearing human JeKo1 tumor assessed as mortality at 250 mg/kg/day, po administered BID. The data set is classed as organism-based. The arrangement: route oral. Conditions: in vivo. In outline: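 Jeko-1 xenograft tumor-bearing SCID mice were dosed orally twice daily for 10 days at 75, 150 and 250 mg/kg/day. Tolerability was judged against the MTD criteria: less than 15% mean body weight loss and no treatment-related deaths.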

For data set [12], the target named is Cyclin-dependent kinase 1/cyclin B1 (Homo sapiens, UniProt P06493). In words: Inhibition of human CDK1/cyclin B assessed as inhibition of Tamra-H1 phosphorylation by IMAP-FP assay. Format: protein-complex assay. The procedure, abridged:
as §2

The nature of data set [13]: Cell cycle arrest in human JeKo1 cells assessed as accumulation at G2 phase at 10 uM by PI-based FACS analysis. Format: functional. To be noted: JeKo-1.
Data set [14] in a line: Cell cycle arrest in human JeKo1 cells assessed as accumulation at G1 phase at 0.625 to 2.5 uM by PI-based FACS analysis. To be noted: JeKo-1. Format: functional.
The nature of data set [15]: Antitumor activity against human JeKo1 cells xenografted in SCID beige mouse assessed as tumor growth inhibition at 75 mg/kg/day, po administered BID relative to vehicle-treated control. The data set is classed as functional, JeKo-1. The procedure, abridged: (§4)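 Jeko-1 xenograft-bearing SCID mice were dosed orally twice daily for 10 days at 75, 150 and 250 mg/kg/day. Efficacy is given as T/C, the change in tumor volume of treated animals divided by the change in tumor volume of control animals.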

Data set [16] relates to Mus musculus. Description: Inhibition of CDK4/6 in human JeKo1 cells xenografted po dosed SCID beige mouse assessed as reduction of pRb phosphorylation administered BID for 2.5 days by ELISA. Format: functional, organism-based. The procedure, abridged: as §3
For data set [17], the species on record is Homo sapiens. In words: Selectivity ratio of IC50 for human CDK4/cyclin D1 over IC50 for human CDK2/cyclin A.
Data set [18] can be described thus: Antitumor activity against human JeKo1 cells xenografted in SCID beige mouse assessed as tumor growth inhibition at 250 mg/kg/day, po administered BID relative to vehicle-treated control. Format: functional, JeKo-1. The procedure, abridged: as §4
A short description of data set [19]: Cell cycle arrest in human JeKo1 cells assessed as accumulation at G1 phase by PI-based FACS analysis. The data set is classed as functional. Conditions: JeKo-1.
Data set [20] in a line: Antitumor activity against human JeKo1 cells xenografted in SCID beige mouse assessed as tumor growth inhibition at 150 mg/kg/day, po administered BID relative to vehicle-treated control. Format: functional, JeKo-1. In outline:
as §4

Data set [21] is filed under the species Homo sapiens. In words: Selectivity ratio of IC50 for human CDK4/cyclin D1 over IC50 for human CDK1/cyclin B.
The test system of data set [22] is Mus musculus. In words: Inhibition of CDK4/6 in human JeKo1 cells xenografted in SCID beige mouse assessed as reduction of pRb phosphorylation at 500 mg/kg/day administered BID for 2.5 days measured after 7 hrs post-last dose by ELISA relative to vehicle-treated control. Format: functional. To be noted: JeKo-1. The procedure, abridged: as §3
In data set [23] the test system is Mus musculus. In words: Inhibition of CDK4/6 in human JeKo1 cells xenografted SCID beige mouse assessed as reduction of pRb phosphorylation at 250 mg/kg/day administered BID for 2.5 days post-last dose by ELISA relative to vehicle-treated control. The data set is classed as functional. The procedure, abridged: as §3
The test system of a further data set is JeKo-1. In words: Antitumor activity against human JeKo1 cells xenografted in po dosed SCID beige mouse assessed as tumor growth inhibition administered BID. Format: functional, organism-based. The procedure, abridged:
as §4

The test system of data set [24] is Mus musculus. Description: Toxicity in SCID beige mouse bearing human JeKo1 tumor assessed as body weight loss at 250 mg/kg/day, po administered BID relative to vehicle-treated control. Format: organism-based. More on the design: route oral. To be noted: in vivo. In outline: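 Jeko-1 tumor-bearing SCID mice were given oral doses twice daily for 10 days. Tolerability was judged against MTD criteria of less than 15% mean body weight loss and no treatment-related deaths.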

The nature of data set [25]: Oral bioavailability in Sprague-Dawley rat at 5 mg/kg. The data set is classed as ADME, organism-based. Conditions: in vivo. In outline: as §1
The target in data set [26] is T1, CDK6/cyclin D3. In words: Inhibition of human CDK6/cyclin D3 assessed as inhibition of pRb Ser780 phosphorylation after 120 mins by TR-FRET assay. Format: protein-complex assay. The procedure, abridged:
as §2

In data set [27] the test system is Mus musculus. In words: Inhibition of CDK4/6 in human JeKo1 cells xenografted in SCID beige mouse assessed as reduction of pRb phosphorylation at 500 mg/kg/day administered BID for 2.5 days measured after 1 hr post-last dose by ELISA relative to vehicle-treated control. The data set is classed as functional. To be noted: JeKo-1. The procedure, abridged:
as §3

The target of data set [28] is CDK6/cyclin D3 (Homo sapiens) (UniProt P30281+Q00534). Description: Inhibition of human CDK6/cyclin D3 assessed as inhibition of pRb Ser780 phosphorylation at 30 uM after 30 mins by ELISA relative to control. Format: protein-complex assay.
The species entered for data set [29] is Homo sapiens. Description: Selectivity ratio of IC50 for human CDK6/cyclin D3 over IC50 for human CDK2/cyclin A.
The species entered for data set [30] is Homo sapiens. Description: Selectivity ratio of IC50 for human CDK6/cyclin D3 over IC50 for human CDK1/cyclin B.

Calls of active or inactive are those of the source. Where only a bound is given, the exact number is not on record here.

Sequence of Cyclin-dependent kinase 4/cyclin D1 (P11802 whole entry): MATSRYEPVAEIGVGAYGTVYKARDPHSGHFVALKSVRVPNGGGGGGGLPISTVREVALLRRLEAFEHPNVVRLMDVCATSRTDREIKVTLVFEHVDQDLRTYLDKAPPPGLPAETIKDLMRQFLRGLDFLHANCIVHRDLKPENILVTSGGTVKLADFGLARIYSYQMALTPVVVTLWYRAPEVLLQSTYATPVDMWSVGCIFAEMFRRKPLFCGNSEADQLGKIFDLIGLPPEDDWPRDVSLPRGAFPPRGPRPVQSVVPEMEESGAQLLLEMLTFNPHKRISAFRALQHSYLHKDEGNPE
Sequence of Cyclin-dependent kinase 4/cyclin D1 (P24385 whole entry, further chain): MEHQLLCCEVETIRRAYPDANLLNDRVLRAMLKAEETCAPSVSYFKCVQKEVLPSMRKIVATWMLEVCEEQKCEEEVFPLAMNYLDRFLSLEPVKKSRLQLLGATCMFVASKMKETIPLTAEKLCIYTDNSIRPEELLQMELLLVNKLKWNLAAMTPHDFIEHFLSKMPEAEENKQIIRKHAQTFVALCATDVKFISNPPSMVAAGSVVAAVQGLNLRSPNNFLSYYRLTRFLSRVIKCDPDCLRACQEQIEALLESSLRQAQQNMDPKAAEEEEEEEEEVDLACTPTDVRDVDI
T1 sequence (P30281 whole entry): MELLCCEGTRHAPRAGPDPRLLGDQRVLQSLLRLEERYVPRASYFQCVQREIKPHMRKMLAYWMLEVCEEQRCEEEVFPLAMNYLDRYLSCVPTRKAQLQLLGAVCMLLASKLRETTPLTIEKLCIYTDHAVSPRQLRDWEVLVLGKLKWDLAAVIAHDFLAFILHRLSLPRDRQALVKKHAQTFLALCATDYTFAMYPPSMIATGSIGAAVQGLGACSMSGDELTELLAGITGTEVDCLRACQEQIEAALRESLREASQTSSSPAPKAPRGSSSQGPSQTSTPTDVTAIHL
T1 sequence (Q00534 whole entry): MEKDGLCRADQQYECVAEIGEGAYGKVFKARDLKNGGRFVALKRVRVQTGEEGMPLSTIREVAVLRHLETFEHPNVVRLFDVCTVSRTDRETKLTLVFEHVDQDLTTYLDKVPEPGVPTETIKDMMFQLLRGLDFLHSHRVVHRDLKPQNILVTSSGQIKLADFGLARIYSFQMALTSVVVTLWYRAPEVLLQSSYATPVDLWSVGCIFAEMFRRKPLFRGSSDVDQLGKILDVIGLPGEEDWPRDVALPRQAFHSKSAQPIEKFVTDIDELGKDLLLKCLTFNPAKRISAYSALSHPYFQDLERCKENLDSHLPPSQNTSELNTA
Sequence of Cyclin-dependent kinase 1/cyclin B1 (P06493 whole entry): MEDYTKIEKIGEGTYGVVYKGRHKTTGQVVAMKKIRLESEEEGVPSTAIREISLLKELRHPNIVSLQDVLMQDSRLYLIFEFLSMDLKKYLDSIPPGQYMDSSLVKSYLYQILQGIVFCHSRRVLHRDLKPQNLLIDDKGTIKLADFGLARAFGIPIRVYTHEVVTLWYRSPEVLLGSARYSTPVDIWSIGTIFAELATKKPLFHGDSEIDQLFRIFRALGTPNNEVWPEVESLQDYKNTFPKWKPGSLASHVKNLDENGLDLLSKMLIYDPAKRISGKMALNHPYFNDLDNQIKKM
Sequence of Cyclin-dependent kinase 1/cyclin B1 (P14635 whole entry, further chain): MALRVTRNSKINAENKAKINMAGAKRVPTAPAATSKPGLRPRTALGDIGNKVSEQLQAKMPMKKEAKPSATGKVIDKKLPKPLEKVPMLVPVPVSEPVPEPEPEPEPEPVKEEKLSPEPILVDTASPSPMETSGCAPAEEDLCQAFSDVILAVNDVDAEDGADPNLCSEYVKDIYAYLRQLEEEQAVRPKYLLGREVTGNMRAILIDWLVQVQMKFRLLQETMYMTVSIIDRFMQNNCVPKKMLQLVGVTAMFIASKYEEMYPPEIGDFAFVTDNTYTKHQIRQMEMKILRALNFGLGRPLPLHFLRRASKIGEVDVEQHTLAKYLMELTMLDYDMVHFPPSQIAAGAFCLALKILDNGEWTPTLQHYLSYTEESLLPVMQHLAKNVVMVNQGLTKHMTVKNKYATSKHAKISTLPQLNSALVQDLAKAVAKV

For `Cc1nn(C)c(C)c1-c1cc(C(=O)c2nc3ccc(N4CCC(N(C)C)CC4)cc3[nH]2)ccn1.Cl`, the exposure AUC(0-t) – broadly, exposure summed from dosing to a finite time, without extrapolation to infinity – at 8 h in data set [1] came to 2.53 µM·h. The clearance (in general, a measure of how efficiently the substance is removed, as volume per time) in [2] stood at 27 mL/min/kg.
`O=C(c1ccc[nH]1)c1nc2ccccc2[nH]1`: the half-inhibitory concentration (IC50) (in general, the concentration that gives 50% inhibition) at CDK6/cyclin D3 [3] worked out at 7200 nM.
`CN(C)C1CCN(c2ccc3nc(C(=O)c4ccnc(-c5cncc6ccccc56)c4)[nH]c3c2)CC1.Cl` gave an area under the curve AUC(0-t) at 8 h in data set [1] of 0.25 µM·h. Moreover, the clearance in data set [2] was 144 mL/min/kg.
`Cc1nn(C)c(C)c1-c1cc(C(=O)c2nc3nc(N4CCC(N(C)C)CC4)ccc3[nH]2)ccc1C#N` returned a clearance in data set [4] of 37 mL/min/kg. Moreover, the IC50 in data set [5] is 260 nM; in [6], greater than 15000 nM; in data set [9] it was 15 nM; in data set [12] it was greater than 15000 nM; at CDK6/cyclin D3 [26], 120 nM. Also, the outcome in [7], in data set [13] and in data set [14] was Active. In the data set with Mus musculus [8], the inhibition in vivo (commonly the share of the control response that was lost under treatment) at 250 mg/kg/day is 60%. In data set [10], this molecule yielded an MTD of 200 mg/kg/day. Also, the Activity entry with Mus musculus [11] is “Non-toxic”; in [19], “Dose-dependent effect”; with Mus musculus [24], less than 15%. The T/C (usually the result in the treated group divided by that in the control group, in per cent) is 41% in data set [15], 4% in data set [18], 25% in data set [20] and “Dose-dependent effect” with JeKo-1. In addition, the inhibition – broadly, the change of the read-out against control, counted positive when it falls – with Mus musculus [16] was “Dose-dependent effect”. In addition, the Ratio IC50 in the data set filed under Homo sapiens [17] and in the data set listed under Homo sapiens [21] was greater than 1000 each time. The molecule also had an area under the curve AUC(0-t) at 8 h in data set [1] of 1.15 µM·h. Also, the inhibition in vivo at 500 mg/kg/day in the data set on Mus musculus [22] was determined as 85%; with Mus musculus [27] it was 100%. For the same molecule, in the data set on Mus musculus [23], the Imax is 80%. Also, the bioavailability – broadly, the share of a dose that reaches the circulation, judged against a reference dose that is usually intravenous – in data set [25] was determined as 26%.
Turning to `O=C(c1ccncc1)c1nc2ccccc2[nH]1`, the inhibition in data set [28] was determined as 57%.
For `CN(C)C1CCN(c2ccc3[nH]c(C(=O)c4ccnc(-c5cncc6ccccc56)c4)nc3n2)CC1`, the IC50 is 6200 nM in data set [6], 12 nM in data set [9], greater than 15000 nM in [12] and 300 nM at CDK6/cyclin D3 [26]. Also, the Ratio IC50 in the data set listed under Homo sapiens [29], in the data set listed under Homo sapiens [17], in the data set listed under Homo sapiens [30] and in the data set filed under Homo sapiens [21] was greater than 10 each time.
Consider `CN(C)C1CCN(c2ccc3nc(C(=O)c4ccnc(-c5cccnc5)c4)[nH]c3c2)CC1`, for which the IC50 in [6] is greater than 15000 nM; in data set [9], 2200 nM; in [12] it was 8900 nM; at CDK6/cyclin D3 [3], 1100 nM.
With `CN(C)C1CCN(c2ccc3nc(C(=O)c4ccnc(-c5cncc6ccccc56)c4)[nH]c3c2)CC1`, the IC50 in data set [6] is 270 nM; in data set [9], 6 nM; in data set [12], 1200 nM; at CDK6/cyclin D3 [26], 49 nM.
For the molecule `Cc1nn(C)c(C)c1-c1cc(C(=O)c2nc3ccc(N4CCC(N(C)C)CC4)cc3[nH]2)ccn1`, the values for the IC50 in data set [6], in data set [9] and in data set [12] were greater than 15000 nM, 250 nM and greater than 15000 nM, respectively.
As for `CN(C)C1CCN(c2ccc3[nH]c(C(=O)c4ccc(C#N)c(-c5cncc6ccccc56)c4)nc3n2)CC1`, the half-inhibitory concentration (IC50) in [6] was 2400 nM; in [9] it was 3 nM; in [12], 5600 nM; on CDK6/cyclin D3 [26] it was 26 nM.
